Experimental findings from ChEMBL document CHEMBL4725247, “Cytosolic delivery of peptidic STAT3 SH2 domain inhibitors” (Bioorg Med Chem, 2020) are described below.

The nature of data set [1]: Stability in human HeLa cell lysate assessed as compound remaining at 150 uM measured after 24 hrs by reverse-phase HPLC assay. Type of data set: ADME, subcellular. The settings on record: read-out: Stabilty. Summed up:
(§1)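 Clarified lysate made from HeLa cells lysed on ice for 15 min in 50 mM Tris, 250 mM NaCl, 0.5% IGEPAL CA-630, pH 8.0. Peptide added at 150 μM and held at 37 °C. Peak area normalized to time zero.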

Data set [2] has as its target Signal transducer and activator of transcription 3 (Homo sapiens) (UniProt P40763). Briefly: Inhibition of OSM-stimulated STAT3 activity in human U3A cell at 25 uM pretreated for 24 hrs followed by OSM stimulation and measured after 6 hrs by bright Glo-luciferase reporter gene assay. A digest of the protocol: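 STAT3-luc U3A fibrosarcoma reporter cells seeded at 10⁴ cells/well overnight. Pretreated with peptide or vehicle (10 or 25 μM) for 24 h at 37 °C in DMEM + 10% FBS, then stimulated 6 h with OSM 10 ng/mL. Luciferase read by Bright-Glo luminescence. Controls: OSM alone and unstimulated cells.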
A general note: A reporter such as luciferase makes a cellular process visible.

The test system of a further data set is MDA-MB-468. Briefly: Cytotoxicity against human MDA-MB-468 cells assessed as cell viability at 25 uM measured after 72 hrs by Celltiter-Glo assay. Type of data set: functional, cell-based. Summed up:
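MDA-MB-468 breast cancer cells seeded at 3 × 10³ cells/well overnight, then given peptide or vehicle (10 or 25 μM) and kept at 37 °C for 72 h. Viability read by CellTiter-Glo luminescence.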

A short description of data set [3]: Stability of the compound in DMEM with 10% FBS (fetal bovine serum) at 150 uM measured at 24 hrs by reverse-phase HPLC assay.
Data set [4] in a line: Stability in human HeLa cell lysate assessed as compound remaining at 150 uM measured after 1 hr by reverse-phase HPLC assay. Type of data set: ADME, subcellular. The settings on record: read-out: Stabilty. Summed up: as §1

Calls of active or inactive are those of the source. No cut-off for these calls is given here. Where a SMILES comes first, the peptide text is derived from it. Bridges are numbered along the chain shown (N, C = ends). Roman numbers before positions name the chains, in order. [ ]: non-standard residue; d: D form. F2Pmp = N[C@@H](Cc1ccc(C(F)(F)P(=O)(O)O)cc1)C(=O)O; pY = N[C@@H](Cc1ccc(OP(=O)(O)O)cc1)C(=O)O; 2Nal = N[C@@H](Cc1ccc2ccccc2c1)C(=O)O; βAla = NCCC(=O)O A value given as a limit tells only on which side of the number the result lay.

Chain of Signal transducer and activator of transcription 3 (Homo sapiens) (P40763 whole entry): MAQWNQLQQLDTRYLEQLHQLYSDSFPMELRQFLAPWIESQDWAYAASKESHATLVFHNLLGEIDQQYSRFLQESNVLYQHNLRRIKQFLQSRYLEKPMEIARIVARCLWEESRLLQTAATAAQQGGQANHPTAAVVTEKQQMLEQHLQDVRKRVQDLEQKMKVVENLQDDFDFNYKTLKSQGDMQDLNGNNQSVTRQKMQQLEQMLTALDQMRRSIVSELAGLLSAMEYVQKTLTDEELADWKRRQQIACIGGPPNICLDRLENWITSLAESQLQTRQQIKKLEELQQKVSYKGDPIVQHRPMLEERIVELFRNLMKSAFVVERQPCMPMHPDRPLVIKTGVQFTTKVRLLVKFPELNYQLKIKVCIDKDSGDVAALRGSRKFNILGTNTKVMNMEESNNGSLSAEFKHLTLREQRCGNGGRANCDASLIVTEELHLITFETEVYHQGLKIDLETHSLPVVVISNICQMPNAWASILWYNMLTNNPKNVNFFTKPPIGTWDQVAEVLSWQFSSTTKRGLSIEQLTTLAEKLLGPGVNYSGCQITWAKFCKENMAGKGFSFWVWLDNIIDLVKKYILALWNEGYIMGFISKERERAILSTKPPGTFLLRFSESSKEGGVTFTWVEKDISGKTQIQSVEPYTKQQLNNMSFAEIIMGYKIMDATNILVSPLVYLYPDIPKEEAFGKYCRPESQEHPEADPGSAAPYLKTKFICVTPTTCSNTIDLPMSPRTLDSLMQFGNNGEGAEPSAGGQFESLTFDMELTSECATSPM

In the case of `CC(C)C[C@H](NC(=O)[C@H](Cc1ccc(C(F)(F)P(=O)(O)O)cc1)NC(=O)CNC(=O)CCNC(=O)CCNC(=O)CC[C@@H]1NC(=O)[C@@H](CCCNC(=N)N)NC(=O)[C@H](CCCNC(=N)N)NC(=O)[C@@H](CCCNC(=N)N)NC(=O)[C@H](CCCNC(=N)N)NC(=O)[C@H](Cc2ccc3ccccc3c2)NC(=O)[C@@H](Cc2ccccc2)NC(=O)[C@H](Cc2ccccc2)NC1=O)C(=O)N1CCC[C@H]1C(=O)N(C)[C@@H](CCC(N)=O)C(=O)N[C@H](C(=O)N[C@H](C(N)=O)C(C)C)[C@@H](C)O`, the remaining at 24 h, 150 µM in data set [1] was determined as 100%. The inhibition result in data set [2] was “inactive”. Moreover, the result with MDA-MB-468 was inactive.
As to `CC(C)C[C@H](NC(=O)[C@H](Cc1ccc(C(F)(F)P(=O)(O)O)cc1)NC(=O)CNC(=O)CCNC(=O)CCNC(=O)CC[C@@H]1NC(=O)[C@@H](CCCNC(=N)N)NC(=O)[C@H](CCCNC(=N)N)NC(=O)[C@@H](CCCNC(=N)N)NC(=O)[C@H](CCCNC(=N)N)NC(=O)[C@H](Cc2ccc3ccccc3c2)NC(=O)[C@@H](Cc2ccccc2)NC(=O)[C@H](Cc2ccccc2)NC1=O)C(=O)N1CCC[C@H]1C(=O)N[C@@H](CCC(N)=O)C(=O)N[C@H](C(=O)N[C@H](C(N)=O)C(C)C)[C@@H](C)O` (I: cyclo(F[dF][2Nal]R[dR]R[dR]E) / II: [βAla][βAla]G[F2Pmp]LPQTV-NH2; amide I:8-II:N), in data set [3], the Stabilty result is given as “Stable”. The inhibition result in data set [2] was “inactive”.
For `CC(C)C[C@H](NC(=O)[C@H](Cc1ccc(OP(=O)(O)O)cc1)NC(=O)CNC(=O)CCNC(=O)CCNC(=O)CC[C@@H]1NC(=O)[C@@H](CCCNC(=N)N)NC(=O)[C@H](CCCNC(=N)N)NC(=O)[C@@H](CCCNC(=N)N)NC(=O)[C@H](CCCNC(=N)N)NC(=O)[C@H](Cc2ccc3ccccc3c2)NC(=O)[C@@H](Cc2ccccc2)NC(=O)[C@H](Cc2ccccc2)NC1=O)C(=O)N1CCC[C@H]1C(=O)N[C@@H](CCC(N)=O)C(=O)N[C@H](C(=O)N[C@H](C(N)=O)C(C)C)[C@@H](C)O` (I: cyclo([2Nal]R[dR]R[dR]EF[dF]) / II: [βAla][βAla]G[pY]LPQTV-NH2; amide I:6-II:N), in data set [4], the remaining at 1 h, 150 µM was less than 20%. Besides, the Stabilty result in data set [3] is on record as “Unstable”. For the same compound, the inhibition entry in data set [2] was “inactive”.
